{
  "source": "ChEMBL document CHEMBL2390866",
  "about": "“Novel pyrimidoazepine analogs as serotonin 5-HT(2A) and 5-HT(2C) receptor ligands for the treatment of obesity” (Eur J Med Chem, 2013)",
  "key": {"Mus musculus [1]": {"system": "Mus musculus", "test": "Antiobesity activity in B6.V/J ob/ob mouse assessed as reduction of body weight gain at 50 mg/kg, po qd measured after 14 days", "format": "functional, organism-based", "design": "dose 50 mg/kg", "method_in_brief": "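Male ob/ob mice (B6.V-Lep^ob/J) received oral doses once daily for 14 days, with vehicle control. Food intake and body weight gain were followed.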"}, "[2]": {"target": "5-hydroxytryptamine receptor 2A (Homo sapiens, UniProt P28223)", "sequence (P28223 whole entry)": "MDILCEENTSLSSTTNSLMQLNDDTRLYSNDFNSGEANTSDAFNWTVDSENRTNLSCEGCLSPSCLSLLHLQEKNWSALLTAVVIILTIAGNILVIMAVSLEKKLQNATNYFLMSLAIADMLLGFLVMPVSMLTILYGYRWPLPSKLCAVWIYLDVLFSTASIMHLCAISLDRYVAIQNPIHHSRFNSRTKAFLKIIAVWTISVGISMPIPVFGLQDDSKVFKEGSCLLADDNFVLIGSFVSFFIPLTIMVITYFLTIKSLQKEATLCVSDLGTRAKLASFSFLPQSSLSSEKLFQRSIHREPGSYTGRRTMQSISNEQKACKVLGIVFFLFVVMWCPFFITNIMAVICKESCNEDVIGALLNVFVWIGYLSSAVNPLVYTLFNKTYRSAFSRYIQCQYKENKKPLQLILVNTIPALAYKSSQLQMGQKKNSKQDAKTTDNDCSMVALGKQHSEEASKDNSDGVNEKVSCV", "test": "Displacement of [3H]-ketanserin from human recombinant 5HT-2A receptor expressed in CHOK1 cell membranes after 60 mins", "design": "species or system CHO-K1", "method_in_brief": "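Buffer was 50 mM Tris-HCl pH 7.4 with 5 mM CaCl2 and 0.1% ascorbic acid. Test compound added at a range of concentrations.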"}, "Mus musculus [3]": {"system": "Mus musculus", "test": "Antiobesity activity in B6.V/J ob/ob mouse assessed as inhibition of food intake at 50 mg/kg, ip measured up to 12 hrs relative to vehicle-treated control", "format": "functional", "conditions": "route intraperitoneal", "method_in_brief": "(§1)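 Male mice were acclimated 1 week at 23 ± 3 °C and 50 ± 20% humidity, then fasted 24 h. They were dosed once intraperitoneally with vehicle or compound: 50 mg/kg in C57BL/6, or 12.5, 25 or 50 mg/kg in B6.V-Lep^ob/J. Food intake was measured at 2, 6 and 12 h versus vehicle control.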"}, "Mus musculus [4]": {"system": "Mus musculus", "test": "Antiobesity activity in B6.V/J ob/ob mouse assessed as change in gonadal adipose tissue weight at 25 mg/kg, po bid measured after 14 days (reference value: 3.599 +/- 0.155 g)", "format": "functional"}, "[5]": {"test": "AUC (0 to infinity) in Sprague-Dawley rat at 10 mg/kg, po", "format": "ADME, organism-based", "design": "time infinity, dose 10 mg/kg, route oral", "conditions": "plasma"}, "[6]": {"test": "Mean residence time in Sprague-Dawley rat at 10 mg/kg, iv", "format": "ADME, organism-based", "design": "dose 10 mg/kg, route intravenous", "conditions": "in vivo", "method_in_brief": "(§2)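 Rats fasted 12 h, then dosed orally by gavage or by bolus tail-vein injection at 2 ml/kg. Compound given as a 5 mg/ml solution in N-methyl-2-pyrrolidone/Tween 80/water (1:2:7). Samples taken at various times (n = 5) and stored at −70 °C. Plasma deproteinized with acetonitrile containing carbamazepine internal standard, then quantified by LC-MS/MS.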"}, "[7]": {"test": "Tmax in Sprague-Dawley rat at 10 mg/kg, po", "format": "ADME, organism-based", "design": "dose 10 mg/kg, route oral", "conditions": "in vivo", "method_in_brief": "as §2"}, "[8]": {"test": "AUClast in Sprague-Dawley rat at 10 mg/kg, po", "format": "ADME, organism-based", "design": "time 0 - last, dose 10 mg/kg, route oral", "conditions": "plasma"}, "Mus musculus [9]": {"system": "Mus musculus", "test": "Antiobesity activity in B6.V/J ob/ob mouse assessed as inhibition of food intake at 12.5 mg/kg, ip measured up to 2 hrs relative to vehicle-treated control", "format": "functional", "conditions": "route intraperitoneal", "method_in_brief": "as §1"}, "[10]": {"target": "5-hydroxytryptamine receptor 6 (Homo sapiens, UniProt P50406)", "sequence (P50406 whole entry)": "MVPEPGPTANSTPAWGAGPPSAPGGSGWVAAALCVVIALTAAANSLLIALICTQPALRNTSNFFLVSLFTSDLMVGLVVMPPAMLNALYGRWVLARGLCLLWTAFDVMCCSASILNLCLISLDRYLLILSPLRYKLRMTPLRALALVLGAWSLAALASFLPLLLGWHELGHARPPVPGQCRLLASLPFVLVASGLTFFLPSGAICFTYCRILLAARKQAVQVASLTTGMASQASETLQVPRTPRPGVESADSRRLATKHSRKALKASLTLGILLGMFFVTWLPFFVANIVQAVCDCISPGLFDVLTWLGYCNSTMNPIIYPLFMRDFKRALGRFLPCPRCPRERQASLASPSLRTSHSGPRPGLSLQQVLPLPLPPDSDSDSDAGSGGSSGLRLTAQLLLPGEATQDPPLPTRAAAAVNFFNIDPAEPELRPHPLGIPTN", "test": "Displacement of [3H]-LSD from human recombinant 5HT-6 receptor expressed in CHOK1 cell membranes after 60 mins", "design": "species or system CHO-K1", "method_in_brief": "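CHO-K1 membranes expressing human 5-HT6 incubated with 1 nM [3H]LSD for 60 min at 27 °C in 50 mM Tris-HCl pH 7.4 containing 4 mM CaCl2 and 0.1% ascorbic acid. Terminated by filtration on glass-fiber filters presoaked in 0.5% PEI. Methiothepin defined nonspecific binding.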"}, "[11]": {"test": "Ratio of drug level from brain to plasma in Sprague-Dawley rat at 10 mg/kg, iv measured at 2 hrs", "format": "ADME, organism-based", "design": "dose 10 mg/kg, route intravenous", "conditions": "read-out: BPR", "method_in_brief": "as §2"}, "Mus musculus [12]": {"system": "Mus musculus", "test": "Antiobesity activity in B6.V/J ob/ob mouse assessed as change in kidney weight at 5 mg/kg, po bid measured after 14 days (reference value: 0.339 +/- 0.009 g)", "format": "functional"}, "[13]": {"test": "Drug uptake in Sprague-Dawley rat brain at 10 mg/kg, iv measured at 2 hrs", "format": "ADME, organism-based", "design": "dose 10 mg/kg, route intravenous", "conditions": "read-out: Drug uptake", "method_in_brief": "as §2"}, "Mus musculus [14]": {"system": "Mus musculus", "test": "Antiobesity activity in B6.V/J ob/ob mouse assessed as inhibition of body weight gain at 50 mg/kg, ip measured after 12 hrs relative to vehicle-treated control", "format": "functional", "conditions": "route intraperitoneal"}, "[15]": {"test": "Drug excretion in Sprague-Dawley rat at 10 mg/kg, iv", "format": "ADME, organism-based", "design": "dose 10 mg/kg, route intravenous", "conditions": "in vivo, read-out: Ae", "method_in_brief": "as §2"}, "Mus musculus [16]": {"system": "Mus musculus", "test": "Antiobesity activity in B6.V/J ob/ob mouse assessed as inhibition of food intake at 25 mg/kg, ip measured up to 2 hrs relative to vehicle-treated control", "format": "functional", "conditions": "route intraperitoneal", "method_in_brief": "as §1"}, "Mus musculus [17]": {"system": "Mus musculus", "test": "Antiobesity activity in B6.V/J ob/ob mouse assessed as change in spleen weight at 50 mg/kg, po bid measured after 14 days (reference value: 0.097 +/- 0.052 g)", "format": "functional"}, "[18]": {"target": "T1, 5-hydroxytryptamine receptor 2C (Homo sapiens, UniProt P28335)", "T1 sequence (P28335 whole entry)": "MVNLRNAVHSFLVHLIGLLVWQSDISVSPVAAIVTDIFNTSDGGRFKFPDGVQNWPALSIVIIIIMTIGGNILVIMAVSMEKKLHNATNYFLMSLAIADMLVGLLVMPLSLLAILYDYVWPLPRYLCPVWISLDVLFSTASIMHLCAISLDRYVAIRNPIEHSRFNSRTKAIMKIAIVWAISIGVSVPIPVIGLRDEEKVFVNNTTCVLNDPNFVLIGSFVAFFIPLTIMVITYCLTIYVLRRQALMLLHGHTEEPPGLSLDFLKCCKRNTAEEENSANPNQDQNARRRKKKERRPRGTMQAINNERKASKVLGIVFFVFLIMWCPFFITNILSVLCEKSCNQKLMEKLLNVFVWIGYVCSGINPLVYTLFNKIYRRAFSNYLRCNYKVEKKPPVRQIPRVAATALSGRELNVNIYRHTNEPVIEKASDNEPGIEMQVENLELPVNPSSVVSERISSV", "test": "Displacement of [3H]-mesulergine from human recombinant 5HT-2C receptor expressed in CHOK1 cell membranes after 30 mins", "design": "species or system CHO-K1", "method_in_brief": "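Frozen CHO-K1 membranes expressing recombinant human 5-HT2C incubated with 1 nM [3H]mesulergine in 50 mM Tris-HCl pH 7.4 containing 0.1% ascorbic acid and pargyline. Mianserin defined nonspecific binding.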"}, "[19]": {"test": "Terminal half life in Sprague-Dawley rat at 10 mg/kg, iv", "format": "ADME, organism-based", "design": "dose 10 mg/kg, route intravenous", "conditions": "in vivo, read-out: beta t1/2", "method_in_brief": "as §2"}, "Mus musculus [20]": {"system": "Mus musculus", "test": "Antiobesity activity in B6.V/J ob/ob mouse assessed as change in spleen weight at 5 mg/kg, po bid measured after 14 days (reference value: 0.097 +/- 0.052 g)", "format": "functional"}, "[21]": {"target": "5-hydroxytryptamine receptor 7 (Homo sapiens, UniProt P34969)", "sequence (P34969 whole entry)": "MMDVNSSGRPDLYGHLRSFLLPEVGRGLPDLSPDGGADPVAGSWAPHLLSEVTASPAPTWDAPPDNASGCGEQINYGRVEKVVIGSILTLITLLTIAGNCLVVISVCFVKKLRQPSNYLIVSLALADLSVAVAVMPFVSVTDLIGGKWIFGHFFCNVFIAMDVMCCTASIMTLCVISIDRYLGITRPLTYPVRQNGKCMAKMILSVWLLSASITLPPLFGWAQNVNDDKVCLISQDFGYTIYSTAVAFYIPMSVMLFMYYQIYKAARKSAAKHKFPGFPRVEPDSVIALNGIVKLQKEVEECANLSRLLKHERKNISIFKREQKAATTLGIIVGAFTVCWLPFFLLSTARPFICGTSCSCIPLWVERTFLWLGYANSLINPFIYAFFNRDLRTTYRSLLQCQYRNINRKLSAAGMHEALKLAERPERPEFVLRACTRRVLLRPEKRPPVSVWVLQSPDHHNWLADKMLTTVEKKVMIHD", "test": "Displacement of [3H]-LSD from human recombinant 5HT-7 receptor expressed in CHOK1 cell membranes after 120 mins", "design": "species or system CHO-K1", "method_in_brief": "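CHO-K1 membranes expressing human 5-HT7 incubated with 3 nM [3H]LSD for 120 min at 27 °C in 50 mM Tris-HCl pH 7.4, 10 mM MgSO4, 0.5 mM EDTA. Filtered on glass-fiber filters presoaked in 0.3% PEI. Methiothepin defined nonspecific binding.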"}, "Mus musculus [22]": {"system": "Mus musculus", "test": "Antiobesity activity in B6.V/J ob/ob mouse assessed as reduction of body weight gain at 50 mg/kg, po bid measured after 14 days", "format": "functional, organism-based", "design": "dose 50 mg/kg"}, "Mus musculus [23]": {"system": "Mus musculus", "test": "Antiobesity activity in B6.V/J ob/ob mouse assessed as change in liver weight at 50 mg/kg, po bid measured after 14 days (reference value: 3.396 +/- 0.162 g)", "format": "functional"}, "Mus musculus [24]": {"system": "Mus musculus", "test": "Antiobesity activity in B6.V/J ob/ob mouse assessed as change in liver weight at 25 mg/kg, po bid measured after 14 days (reference value: 3.396 +/- 0.162 g)", "format": "functional"}},
  "note": "Active and inactive are the calls of the source. No cut-off for these calls is given here.",
  "data": [
    {"compound": "Cl.Clc1cccc(Nc2nc(Cc3ccccc3)nc3c2CCNCC3)c1", "values": [
      {"measurement": "Activity", "setting": "Mus musculus [1]", "value": "inactive"},
      {"measurement": "IC50", "setting": "[2]", "value": 3, "unit": "nM"},
      {"measurement": "inhibition in vivo at 50 mg/kg", "setting": "Mus musculus [3]", "value": 93.3, "unit": "%"},
      {"measurement": "Activity", "setting": "Mus musculus [4]", "value": 3.127, "unit": "g"},
      {"measurement": "AUC(0-inf)", "setting": "[5]", "value": 1050, "unit": "ng·h/mL"},
      {"measurement": "MRT", "setting": "[6]", "value": 1.88, "unit": "h"},
      {"measurement": "Tmax", "setting": "[7]", "value": 3.5, "unit": "h"},
      {"measurement": "AUC(0-t)", "setting": "[8]", "value": 375, "unit": "ng·h/mL"},
      {"measurement": "inhibition in vivo at 12.5 mg/kg", "setting": "Mus musculus [9]", "value": 98.6, "unit": "%"},
      {"measurement": "IC50", "setting": "[10]", "value": 21.8, "unit": "nM"},
      {"measurement": "Kp at 2 h", "setting": "[11]", "value": 9.33},
      {"measurement": "Activity", "setting": "Mus musculus [12]", "value": 0.329, "unit": "g"},
      {"measurement": "concentration at 2 h", "setting": "[13]", "value": 1480, "unit": "ng/mL"},
      {"measurement": "inhibition in vivo at 50 mg/kg", "setting": "Mus musculus [14]", "value": 80.2, "unit": "%"},
      {"measurement": "dose excreted", "setting": "[15]", "value": 0.03, "unit": "%"},
      {"measurement": "inhibition in vivo at 25 mg/kg", "setting": "Mus musculus [16]", "value": 99.8, "unit": "%"},
      {"measurement": "Activity", "setting": "Mus musculus [17]", "value": 0.075, "unit": "g"},
      {"measurement": "IC50", "setting": "[18]", "value": 2.3, "unit": "nM"},
      {"measurement": "half-life", "setting": "[19]", "value": 2.25, "unit": "h"},
      {"measurement": "Activity", "setting": "Mus musculus [20]", "value": 0.057, "unit": "g"},
      {"measurement": "IC50", "setting": "[21]", "value": 1000, "unit": "nM"},
      {"measurement": "Activity", "setting": "Mus musculus [22]", "value": "Active"},
      {"measurement": "Activity", "setting": "Mus musculus [23]", "value": 3.87, "unit": "g"},
      {"measurement": "Activity", "setting": "Mus musculus [24]", "value": 3.173, "unit": "g"}
    ]}
  ]
}
